According to ChEMBL document CHEMBL1122208, “Inhibitors of hepatic mixed-function oxidases. 4. Effects of benzimidazole and related compounds on aryl hydrocarbon hydroxylase activity from phenobarbitone and 3-methylcholanthrene induced rats” (J Med Chem, 1982):
Counter-ions that a name gives are not always drawn.

Assays:
Cytochrome P450 2B1 [1] = biological target: T1, Cytochrome P450 2B1 (Rattus norvegicus, UniProt P00176); assay: Inhibition of Aminopyrine N-demethylase in Phenobarbitone-treated rats; settings: read-out: I50
T1 sequence (P00176 whole entry): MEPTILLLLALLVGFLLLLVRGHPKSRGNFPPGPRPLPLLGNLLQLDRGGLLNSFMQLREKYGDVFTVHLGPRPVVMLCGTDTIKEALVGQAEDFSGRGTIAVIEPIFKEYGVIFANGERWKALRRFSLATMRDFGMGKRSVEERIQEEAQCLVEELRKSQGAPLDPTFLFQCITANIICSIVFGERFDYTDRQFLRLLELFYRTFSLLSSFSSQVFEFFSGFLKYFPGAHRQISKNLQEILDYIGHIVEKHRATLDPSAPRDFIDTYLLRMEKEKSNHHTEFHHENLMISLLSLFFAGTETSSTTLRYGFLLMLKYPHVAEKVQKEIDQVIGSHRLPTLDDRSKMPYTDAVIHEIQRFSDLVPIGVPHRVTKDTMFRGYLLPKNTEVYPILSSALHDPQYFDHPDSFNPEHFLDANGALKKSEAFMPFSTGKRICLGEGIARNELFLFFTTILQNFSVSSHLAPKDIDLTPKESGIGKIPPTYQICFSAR
Method in brief: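 Hepatic microsomes from immature male Wistar rats dosed with PB 80 (mg/kg)/day ip for 3 days and starved 24 h. Prepared in 0.1 M potassium phosphate pH 7.4. Aminopyrine N-demethylation followed by formaldehyde formation. Results expressed as molar I50.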

[2] = biological target: T2, aryl hydrocarbon hydroxylase (cytochrome P450 1A1) (Rattus norvegicus, UniProt P00185); assay: Inhibition of Aryl hydrocarbon hydroxylase in phenobarbitone-treated rats; settings: read-out: I50
T2 sequence (P00185 whole entry): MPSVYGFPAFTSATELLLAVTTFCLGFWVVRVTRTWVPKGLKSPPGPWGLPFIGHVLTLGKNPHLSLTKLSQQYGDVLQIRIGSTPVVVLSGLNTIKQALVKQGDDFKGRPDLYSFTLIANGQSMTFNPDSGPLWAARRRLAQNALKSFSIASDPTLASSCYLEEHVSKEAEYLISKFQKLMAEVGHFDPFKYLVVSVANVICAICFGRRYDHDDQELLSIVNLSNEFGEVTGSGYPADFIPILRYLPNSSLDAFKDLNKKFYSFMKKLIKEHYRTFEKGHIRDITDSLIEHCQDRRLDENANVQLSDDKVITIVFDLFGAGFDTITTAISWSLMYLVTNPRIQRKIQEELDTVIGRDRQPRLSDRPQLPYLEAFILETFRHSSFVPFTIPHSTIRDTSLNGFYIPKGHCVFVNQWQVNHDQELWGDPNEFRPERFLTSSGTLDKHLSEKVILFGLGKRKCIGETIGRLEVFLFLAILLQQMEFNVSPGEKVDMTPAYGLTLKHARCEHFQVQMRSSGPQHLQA
Method in brief: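 Microsomes from immature male Wistar rats (100-150 g) given PB 80 (mg/kg)/day ip for 3 days, starved 24 h. Incubation: BP 285 nmol, MgCl2 3.0 μmol, NADPH 0.50 μmol, protein 1.2 mg, 0.1 M K phosphate pH 7.4, 3.0 mL. Run 10 min at 37 °C. Phenol fluorescence read at ex 396/em 522 nm. I50 by linear regression over five to eight inhibitor concentrations, mean of duplicates.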

[3] = biological target: T3, cytochrome P450 (cytochrome P450 1A1) (Rattus norvegicus, UniProt P00185); assay: Interaction with cytochrome P450 in 3-methylcholanthrene-induced rat hepatic microsomes; type: ADME, Liver; settings: read-out: Ks
T3 sequence (P00185 whole entry): T2 sequence (P00185 whole entry)
Method in brief: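 Hepatic microsomes from immature male Wistar rats given 3-MC (25 mg/kg in corn oil, ip, single dose) 3 days before sacrifice, starved 24 h. Optical difference spectra recorded at 1 mg/mL microsomal protein. Ks taken from abscissal intercept of double-reciprocal plot of ΔOD (peak-trough) vs concentration, five to eight concentrations, in duplicate.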

Cytochrome P450 2B1 [4] = biological target: T1, Cytochrome P450 2B1; assay: Interaction with cytochrome P450 in Phenobarbitone-induced rat hepatic microsomes; type: ADME, Liver; settings: read-out: Ks
Method in brief: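 Microsomes came from immature male Wistar rats dosed with phenobarbitone, 80 (mg/kg)/day ip for 3 days, and starved 24 h before sacrifice. Difference spectra recorded at 1 mg/mL microsomal protein. Ks obtained in duplicate from abscissal intercept of a double-reciprocal plot of ΔOD (peak-trough) against compound concentration, using five to eight concentrations.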

[5] = biological target: T2, aryl hydrocarbon hydroxylase (cytochrome P450 1A1); assay: Effect on Aryl hydrocarbon hydroxylase activity in 3-methylcolanthrene-induced rat liver microsomes at 4.3x10E-4M; type: ADME, Microsome; settings: 3-methylcholanthrene-induced rat liver microsomes, read-out: Control
Method in brief: (§1)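 Liver microsomes from immature male Wistar rats (100-150 g) given one 3-MC dose (25 mg/kg in corn oil, ip) 3 days before sacrifice, starved 24 h. Incubation: benzo[a]pyrene 357 nmol, MgCl2 3.0 μmol, NADPH 0.50 μmol, 1.2 mg protein, 0.1 M potassium phosphate pH 7.4 (3.0 mL), 6 min, 37 °C. Compound added from 0.07 N HCl or Me2SO-water stock at near-maximal solubility. Fluorescent phenols read ex 396/em 522 nm. Value is % of solvent control, mean of three determinations.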

[6] = Partition coefficient (logP); type: physicochemical; settings: octanol/water
[7] = biological target: T2, aryl hydrocarbon hydroxylase (cytochrome P450 1A1); assay: Effect on Aryl hydrocarbon hydroxylase activity in 3-methylcolanthrene-induced rat liver microsomes at 3.6x10E-4M; type: ADME, Microsome; settings: 3-methylcholanthrene-induced rat liver microsomes, read-out: Control
Method in brief: (§2)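 Liver microsomes from immature male Wistar rats (100-150 g) given one 3-MC dose (25 mg/kg in corn oil, ip) 3 days before sacrifice, starved 24 h. Incubation: BP 357 nmol, MgCl2 3.0 μmol, NADPH 0.50 μmol, protein 1.2 mg, 0.1 M K phosphate pH 7.4, 3.0 mL final volume. Run 6 min at 37 °C. Fluorescent phenols read at ex 396/em 522 nm. Activity given as % of solvent control, mean of three determinations, at roughly maximum solubility.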

[8] = biological target: T2, aryl hydrocarbon hydroxylase (cytochrome P450 1A1); assay: Effect on Aryl hydrocarbon hydroxylase activity in 3-methylcolanthrene-induced rat liver microsomes at 2.3x10E-4M; type: ADME, Microsome; settings: 3-methylcholanthrene-induced rat liver microsomes, read-out: Control; method in brief: as §2
Cytochrome P450 2B1 [9] = biological target: T1, Cytochrome P450 2B1; assay: Interaction (Ks) with cytochrome P450 in phenobarbitone-induced rat hepatic microsomes; type: ADME, Liver; settings: read-out: Ks
Method in brief: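 Difference spectra recorded with microsomes from PB-treated rats (80 (mg/kg)/day ip, 3 days) at 1 mg/mL microsomal protein. Ks obtained in duplicate from double-reciprocal plots of ΔOD (peak-trough) versus five to eight ligand concentrations, using the abscissal intercept.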

[10] = biological target: T3, cytochrome P450 (cytochrome P450 1A1); assay: Interaction (Ks) with cytochrome P450 in 3-methylcholanthrene-induced rat hepatic microsomes; type: ADME, Liver; settings: read-out: Ks
Method in brief: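 Optical difference spectra recorded with microsomes from 3-MC-treated rats (25 mg/kg in corn oil, ip, 3 days) at 1 mg/mL protein. Ks taken from the abscissal intercept of double-reciprocal plots of ΔOD (peak-trough) against five to eight compound concentrations, determined in duplicate.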

[11] = biological target: T2, aryl hydrocarbon hydroxylase (cytochrome P450 1A1); assay: Effect on Aryl hydrocarbon hydroxylase activity in 3-methylcolanthrene-induced rat liver microsomes at 5.0x10E-5M; type: ADME, Microsome; settings: 3-methylcholanthrene-induced rat liver microsomes, read-out: Control; method in brief: as §2
[12] = biological target: T2, aryl hydrocarbon hydroxylase (cytochrome P450 1A1); assay: Effect on Aryl hydrocarbon hydroxylase activity in 3-methylcolanthrene-induced rat liver microsomes at 1.7x10E-4M; type: ADME, Microsome; settings: 3-methylcholanthrene-induced rat liver microsomes, read-out: Control; method in brief: as §2
[13] = biological target: T2, aryl hydrocarbon hydroxylase (cytochrome P450 1A1); assay: Effect on Aryl hydrocarbon hydroxylase activity in 3-methylcolanthrene-induced rat liver microsomes at 5.9x10E-4M; type: ADME, Microsome; settings: 3-methylcholanthrene-induced rat liver microsomes, read-out: Control; method in brief: as §2
[14] = biological target: T2, aryl hydrocarbon hydroxylase (cytochrome P450 1A1); assay: Effect on Aryl hydrocarbon hydroxylase activity in 3-methylcolanthrene-induced rat liver microsomes at 1.2x10E-3M; type: ADME, Microsome; settings: 3-methylcholanthrene-induced rat liver microsomes, read-out: Control; method in brief: as §1
[15] = biological target: T2, aryl hydrocarbon hydroxylase (cytochrome P450 1A1); assay: Effect on Aryl hydrocarbon hydroxylase activity in 3-methylcolanthrene-induced rat liver microsomes at 8x10E-4M; type: ADME, Microsome; settings: 3-methylcholanthrene-induced rat liver microsomes, read-out: Control; method in brief: as §1
[16] = biological target: T2, aryl hydrocarbon hydroxylase (cytochrome P450 1A1); assay: Effect on Aryl hydrocarbon hydroxylase activity in 3-methylcolanthrene-induced rat liver microsomes at 5.2x10E-5M; type: ADME, Microsome; settings: 3-methylcholanthrene-induced rat liver microsomes, read-out: Control; method in brief: as §2

IC50 (Cytochrome P450 2B1 [1])	IC50 [2]	logP [6]	SMILES	Kd [3]	Kd (Cytochrome P450 2B1 [4])	further results
50 µM	82 µM	3.85	CCCCCc1nc2ccccc2[nH]1			activity at 0.00036 M [7]: 89%
15 µM	18 µM	6.85	CCCCCCCCCCCc1nc2ccccc2[nH]1			activity at 50 µM [11]: 103%
1080 µM	670 µM	1.85	Cc1nc2ccccc2[nH]1	510 µM	440 µM	
26 µM	24 µM	4.85	CCCCCCCc1nc2ccccc2[nH]1			activity at 0.00017 M [12]: 93%
300 µM	480 µM	2.85	CCCc1nc2ccccc2[nH]1			activity at 0.00059 M [13]: 99%
670 µM	630 µM	2.35	CCc1nc2ccccc2[nH]1			

The remaining lines, values behind:

SMILES	IC50 (Cytochrome P450 2B1 [1])	IC50 [2]	logP [6]	Kd [3]	Kd (Cytochrome P450 2B1 [4])	further results
c1ccc(-c2c[nH]cn2)cc1	7.4 µM	33 µM		1.7 µM	1.1 µM	activity at 0.00043 M [5]: 83%
Cc1nc2cc(C)c(C)cc2[nH]1	370 µM	170 µM	2.85	28 µM	100 µM	activity at 0.00023 M [8]: 77%
c1ccc2cc3[nH]cnc3cc2c1	53 µM	84 µM				Kd (Cytochrome P450 2B1 [9]): 15 µM; Kd [10]: 82 µM
CCc1nc2cc(C)c(C)cc2[nH]1	180 µM	110 µM	3.35			
Cc1ccc2[nH]cnc2c1					62 µM	Kd [10]: 210 µM
c1ccc2[nH]cnc2c1 [BENZIMIDAZOLE]	980 µM	1100 µM	1.35	3200 µM	110 µM	activity at 0.0012 M [14]: 101%
Cc1cc2nc[nH]c2cc1C [DIMEDAZOL]	180 µM	97 µM	2.35	320 µM	62 µM	activity at 0.0008 M [15]: 69%
CCCC(C(=O)OCCN(CC)CC)(c1ccccc1)c1ccccc1 [PROADIFEN HYDROCHLORIDE]	8.2 µM	22 µM				activity at 52 µM [16]: 105%
